We go through eight compounds from ChEMBL document CHEMBL1125675, “Synthesis and in vitro biological activity of new deaza analogues of folic acid, aminopterin, and methotrexate with an L-ornithine side chain” (J Med Chem, 1991).

The IC50 is the concentration that inhibits the measured activity by half. Lower therefore signals higher potency.

Test [1] in a line: Inhibitory activity against growth of WI-L2 human leukemic cells. Particulars: WIL2.
Test [2] deals with L1210. As to the kind of experiment: Inhibitory activity against growth of L1210 murine leukemic cells. It is filed as functional, cell-based. Particulars: Mus musculus. In short, it runs like this:
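Growth inhibition was measured by an adapted tetrazolium salt method after 48-h exposure. Cells were grown in RPMI 1640 with 10% fetal bovine serum plus antibiotics. Results are expressed as IC50.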

Test [3] concerns the target T1, Dihydrofolate reductase (Homo sapiens, UniProt P00374).
T1 sequence (P00374 whole entry): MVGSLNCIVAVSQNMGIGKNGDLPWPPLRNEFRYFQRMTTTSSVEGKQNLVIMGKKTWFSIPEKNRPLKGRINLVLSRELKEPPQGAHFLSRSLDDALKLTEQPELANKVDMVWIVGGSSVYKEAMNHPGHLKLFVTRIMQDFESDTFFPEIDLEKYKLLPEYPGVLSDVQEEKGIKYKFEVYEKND
Kind of test: Inhibition of dihydrofolate reductase(DHFR) enzyme from human leukemic lymphoblasts. In short, it runs like this:
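Spectrophotometric read-out at 340 nm. Enzyme was DHFR purified from human leukemic lymphoblasts (WI-L2/M4).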

A value given as a limit tells only on which side of the number the result lay.

`NCCCC(NC(=O)c1ccc(NCc2cnc3nc(N)nc(N)c3n2)cc1)C(=O)O` (centres undefined) yielded an IC50 in test [1] of 2600 nM.
For `NCCCC(NC(=O)c1ccc(NCc2ccc3nc(N)nc(N)c3c2)cc1)C(=O)O` (centres undefined), the IC50 in test [2] came to 280 nM; in test [1], 180 nM.
As for `CN(Cc1cnc2nc(N)nc(N)c2n1)c1ccc(C(=O)NC(CCCNCC(=O)O)C(=O)O)cc1` (centres undefined), the IC50 in test [3] was 50 nM; in test [2], 1100 nM; in test [1], 4300 nM.
Consider `NCCCC(NC(=O)c1ccc(NCc2ccc3nc(N)nc(O)c3c2)cc1)C(=O)O` (centres undefined), for which the IC50 in test [3] is 750 nM; in test [2] it was > 5000 nM.
For the compound `NCCCC(NC(=O)c1ccc(NCc2cnc3nc(N)nc(O)c3c2)cc1)C(=O)O` (centres undefined), the IC50 in test [2] was > 5000 nM.
As to `NCCCC(NC(=O)c1ccc(NCc2ccc3nc(N)nc(N)c3n2)cc1)C(=O)O` (centres undefined), it took 660 nM to reach half-maximal inhibition in test [2] (IC50).
As for `CN(Cc1cnc2nc(N)nc(N)c2n1)c1ccc(C(=O)NC(CCCN)C(=O)O)cc1` (centres undefined), in test [3], the IC50 was determined as 160 nM.
With `NCCCC(NC(=O)c1ccc(NCc2cnc3nc(N)nc(N)c3c2)cc1)C(=O)O` (centres undefined), the IC50 in test [3] turned out to be 27 nM; in test [2] it was 1400 nM; in test [1], 860 nM.
